The source made the active and inactive calls. The rule behind the calls is not given here.
Columns and labels:
[1] = molecular target: T1, Androgen receptor/Baculoviral IAP repeat-containing protein 2 (Homo sapiens, UniProt P10275+Q13490); experiment: Induction of AR/cIAP1 interaction in human 22Rv1 cells assessed as ubiquitin proteasome system mediated androgen receptor protein degradation at 30 uM in presence of methyl (2S)-2-(((2S,3R)-3-amino-2-hydroxy-4-phenylbutanoyl)amino)-4-methylpentanoate after 6 hrs by Western blot analysis; assay type: cell-based
Summary of the method: (§1)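 22Rv1 cells were treated with compound, or with separate ligands (30 μM or 3 μM each), for 6 h. Lysates in SDS buffer (0.1 M Tris pH 8.0, 1% SDS) were normalized by BCA, run on SDS-PAGE and immunoblotted. AR/GAPDH ratio was normalized to vehicle as 100. DC50 is the concentration giving 50% AR reduction; means ± SD, n = 3; t-test against vehicle.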
Target sequence in this assay (Q13490 whole entry, looked up, one chain of several): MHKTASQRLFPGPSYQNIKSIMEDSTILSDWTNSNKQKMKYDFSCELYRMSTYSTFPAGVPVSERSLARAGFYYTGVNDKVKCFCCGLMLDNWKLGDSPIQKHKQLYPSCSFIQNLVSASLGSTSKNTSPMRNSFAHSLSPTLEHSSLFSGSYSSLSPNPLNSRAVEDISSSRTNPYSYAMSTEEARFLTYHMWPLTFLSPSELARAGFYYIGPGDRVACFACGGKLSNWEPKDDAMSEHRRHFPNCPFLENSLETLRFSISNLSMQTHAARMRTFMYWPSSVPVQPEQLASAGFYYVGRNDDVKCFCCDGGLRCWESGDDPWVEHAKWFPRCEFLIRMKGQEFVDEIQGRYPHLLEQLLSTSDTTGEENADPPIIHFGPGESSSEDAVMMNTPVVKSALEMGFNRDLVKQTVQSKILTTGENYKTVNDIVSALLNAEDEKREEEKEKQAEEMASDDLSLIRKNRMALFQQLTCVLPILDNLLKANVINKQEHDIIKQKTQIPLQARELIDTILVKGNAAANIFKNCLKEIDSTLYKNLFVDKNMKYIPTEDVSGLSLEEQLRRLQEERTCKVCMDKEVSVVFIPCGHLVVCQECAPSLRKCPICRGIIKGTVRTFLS

[2] = molecular target: T1, Androgen receptor/Baculoviral IAP repeat-containing protein 2; experiment: Induction of AR/cIAP1 interaction in human 22Rv1 cells assessed as ubiquitin proteasome system mediated androgen receptor protein degradation at 3 uM in presence of N-((1S)-1-Cyclohexyl-2-((2S)-2-(4-(3-methoxybenzoyl)-1,3-thiazol-2-yl)pyrrolidin-1-yl)-2-oxoethyl)-N2-methyl-L-alaninamide after 6 hrs by Western blot analysis; assay type: cell-based; summary of the method: as §1
Target sequence in this assay (Q13490 whole entry, looked up, one chain of several): as above

Androgen receptor [3] = molecular target: T2, Androgen receptor (Homo sapiens, UniProt P10275); experiment: Binding affinity to androgen receptor (unknown origin)
T2 sequence (P10275 whole entry): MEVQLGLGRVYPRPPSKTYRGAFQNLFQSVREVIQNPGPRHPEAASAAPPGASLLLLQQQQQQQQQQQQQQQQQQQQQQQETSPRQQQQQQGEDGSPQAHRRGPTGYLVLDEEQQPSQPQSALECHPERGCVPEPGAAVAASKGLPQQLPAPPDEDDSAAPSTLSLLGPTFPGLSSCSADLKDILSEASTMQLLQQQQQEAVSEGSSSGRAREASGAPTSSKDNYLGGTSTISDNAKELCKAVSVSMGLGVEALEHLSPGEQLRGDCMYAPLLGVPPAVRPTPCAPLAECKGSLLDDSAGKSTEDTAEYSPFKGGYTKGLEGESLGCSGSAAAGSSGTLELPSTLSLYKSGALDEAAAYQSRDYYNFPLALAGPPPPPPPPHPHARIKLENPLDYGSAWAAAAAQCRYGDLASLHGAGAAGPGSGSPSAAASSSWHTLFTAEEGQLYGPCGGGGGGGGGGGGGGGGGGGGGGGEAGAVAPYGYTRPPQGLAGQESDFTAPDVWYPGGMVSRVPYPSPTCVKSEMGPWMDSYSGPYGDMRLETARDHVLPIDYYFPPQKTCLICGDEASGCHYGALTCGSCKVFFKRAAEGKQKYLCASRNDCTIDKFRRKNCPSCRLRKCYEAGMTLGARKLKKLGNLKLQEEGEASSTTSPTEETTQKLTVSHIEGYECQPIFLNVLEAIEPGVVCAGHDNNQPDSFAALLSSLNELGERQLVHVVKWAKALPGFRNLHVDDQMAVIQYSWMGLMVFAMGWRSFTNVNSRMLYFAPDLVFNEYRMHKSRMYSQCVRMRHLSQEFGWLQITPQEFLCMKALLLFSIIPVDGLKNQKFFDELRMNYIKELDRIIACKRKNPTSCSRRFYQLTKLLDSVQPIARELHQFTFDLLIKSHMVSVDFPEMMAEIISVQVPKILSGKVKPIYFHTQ
Summary of the method: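 Wild-type AR expressed by transfection of FreeStyle293F cells (48 h shaking at 37 °C), then lysed by freeze-thaw in TEGM buffer (pH 7.2, molybdate, DTT). Cleared lysate incubated with [3H]mibolerone (final 3 nM) plus test compound at 4 °C for 3 h. Bound and free separated by dextran/charcoal, bound counted, and % inhibition calculated. IC50 taken from three separate experiments.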

[4] = molecular target: T1, Androgen receptor/Baculoviral IAP repeat-containing protein 2; experiment: Induction of AR/cIAP1 interaction in human 22Rv1 cells assessed as ubiquitin proteasome system mediated androgen receptor protein degradation at 1 to 3 uM after 6 hrs by Western blot analysis; assay type: cell-based; summary of the method: as §1
Target sequence in this assay (Q13490 whole entry, looked up, one chain of several): as the sequence (Q13490 whole entry, looked up, one chain of several) above

[5] = molecular target: T1, Androgen receptor/Baculoviral IAP repeat-containing protein 2; experiment: Induction of AR/cIAP1 interaction in human 22Rv1 cells assessed as ubiquitin proteasome system mediated androgen receptor protein degradation at 3 uM after 6 hrs by Western blot analysis; assay type: cell-based; summary of the method: as §1
Target sequence in this assay (Q13490 whole entry, looked up, one chain of several): as the sequence (Q13490 whole entry, looked up, one chain of several) above

[6] = molecular target: T1, Androgen receptor/Baculoviral IAP repeat-containing protein 2; experiment: Induction of AR/cIAP1 interaction in human 22Rv1 cells assessed as ubiquitin proteasome system mediated androgen receptor protein degradation at 3 uM in presence of 1-benzyl-4-(4-cyanophenyl)-2,5-dimethyl-1H-pyrrole-3-carbonitrile after 6 hrs by Western blot analysis; assay type: cell-based; summary of the method: as §1
Target sequence in this assay (Q13490 whole entry, looked up, one chain of several): as the sequence (Q13490 whole entry, looked up, one chain of several) above

[7] = molecular target: T1, Androgen receptor/Baculoviral IAP repeat-containing protein 2; experiment: Induction of AR/cIAP1 interaction in human 22Rv1 cells assessed as ubiquitin proteasome system mediated androgen receptor protein degradation after 6 hrs by Western blot analysis; assay type: cell-based; summary of the method: as §1
Target sequence in this assay (Q13490 whole entry, looked up, one chain of several): as the sequence (Q13490 whole entry, looked up, one chain of several) above

Androgen receptor [8] = molecular target: T2, Androgen receptor; experiment: Displacement of [17-alpha-methyl-H-3] mibolerone from wild-type androgen receptor (unknown origin) expressed in human Freestyle293F cells measured after 3 hrs; assay type: cell-based
Summary of the method: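 Wild-type AR was expressed in FreeStyle293F cells (pcDNA3.1, 48 h, 37 °C, 8% CO2). Cells were lysed in TEGM buffer (pH 7.2, molybdate, DTT) by freeze–thaw, and the supernatant from 228,000g spin was used. Lysate was incubated with 3 nM (final) [3H]mibolerone plus compound at 4 °C for 3 h. Bound and free were separated by dextran/charcoal and bound counts gave % inhibition; IC50 from three experiments.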

[9] = molecular target: T1, Androgen receptor/Baculoviral IAP repeat-containing protein 2; experiment: Induction of AR/cIAP1 interaction in human 22Rv1 cells assessed as ubiquitin proteasome system mediated androgen receptor protein degradation by Western blot analysis
Target sequence in this assay (Q13490 whole entry, one chain of several): as the sequence (Q13490 whole entry, looked up, one chain of several) above

[10] = molecular target: T1, Androgen receptor/Baculoviral IAP repeat-containing protein 2; experiment: Induction of AR/cIAP1 interaction in human 22Rv1 cells assessed as ubiquitin proteasome system mediated androgen receptor protein degradation at 30 uM after 6 hrs by Western blot analysis; assay type: cell-based; summary of the method: as §1

With `Cc1c(C#N)c(-c2ccc(C#N)cc2)c(C)n1Cc1ccccc1` the Activity [1] was “inactive” and the Activity [2] was “inactive”.

In the case of `Cc1nn(-c2ccc(C#N)c(Cl)c2)c(C)c1CCc1ccc(C(=O)O)cc1`, the IC50 (Androgen receptor [3]) is reported as 0.053 µM.

For `CN[C@@H](C)C(=O)N[C@H](C(=O)N1CCC[C@H]1c1nc(C(=O)c2cccc(OCCOCCOCCOCCCc3ccc(Cn4c(C)c(C#N)c(-c5ccc(C#N)cc5)c4C)cc3)c2)cs1)C1CCCCC1`, the Activity [4] was “Active”.

`CN[C@@H](C)C(=O)N[C@H](C(=O)N1CCC[C@H]1c1nc(C(=O)c2cccc(OCCOCCOCCOc3ccc(Cn4c(C)c(C#N)c(-c5ccc(C#N)cc5)c4C)cc3)c2)cs1)C1CCCCC1` was tested, and the Activity [5] was “Active”.

`CN[C@@H](C)C(=O)N[C@H](C(=O)N1CCC[C@H]1c1nc(C(=O)c2cccc(OC)c2)cs1)C1CCCCC1` was tested, and the Activity [6] was “inactive”.

In the case of `CN[C@@H](C)C(=O)N[C@H](C(=O)N1CCC[C@H]1c1nc(C(=O)c2cccc(OCCOCCOCCOCCOc3ccccc3Cn3c(C)c(C#N)c(-c4ccc(C#N)cc4)c3C)c2)cs1)C1CCCCC1`, the Activity [4] is reported as “inactive”.

In the case of `CN[C@@H](C)C(=O)N[C@H](C(=O)N1CCC[C@H]1c1nc(C(=O)c2cccc(OCCOc3cccc(OCCOc4ccc(Cn5c(C)c(C#N)c(-c6ccc(C#N)cc6)c5C)cc4)c3)c2)cs1)C1CCCCC1`, the Activity [4] is reported as “inactive”.

For `CN[C@@H](C)C(=O)N[C@H](C(=O)N1CCC[C@H]1c1nc(C(=O)c2cccc(OCCOCCOCCNC(=O)c3ccc(Cn4c(C)c(C#N)c(-c5ccc(C#N)cc5)c4C)cc3)c2)cs1)C1CCCCC1`, the MED [7] was 3 µM and the Activity [4] was “Active”.

`Cc1c(C#N)c(-c2ccc(C#N)cc2)c(C)n1Cc1ccc(C(=O)O)cc1` showed an IC50 (Androgen receptor [3]) of 0.0014 µM.

`Cc1nn(-c2ccc(C#N)c(Cl)c2)c(C)c1CCc1ccc(C(=O)NCCOCCOCCOCCNC(=O)[C@H](CC(C)C)NC(=O)[C@@H](O)[C@H](N)Cc2ccccc2)cc1` gave an IC50 (Androgen receptor [8]) of 0.19 µM and a DC50 [9] of 20.5 µM.

With `CN[C@@H](C)C(=O)N[C@H](C(=O)N1CCC[C@H]1c1nc(C(=O)c2cccc(OCCOCCOCCOCC#Cc3ccc(Cn4c(C)c(C#N)c(-c5ccc(C#N)cc5)c4C)cc3)c2)cs1)C1CCCCC1` the Activity [4] was “Active”.

`CN[C@@H](C)C(=O)N[C@H](C(=O)N1CCC[C@H]1c1nc(C(=O)c2cccc(OCCOc3ccc(OCCOc4ccc(Cn5c(C)c(C#N)c(-c6ccc(C#N)cc6)c5C)cc4)cc3)c2)cs1)C1CCCCC1` was tested, and the Activity [4] was “inactive”.

`Cc1c(C#N)c(-c2ccc(C#N)cc2)c(C)n1Cc1ccc(C(=O)NCCOCCOCCOCCNC(=O)[C@H](CC(C)C)NC(=O)[C@@H](O)[C@H](N)Cc2ccccc2)cc1` was tested, and the MED [7] was 30 µM, the IC50 (Androgen receptor [8]) was 0.027 µM and the Activity [10] was “Active”. For the same molecule, the DC50 [9] was 21.6 µM.

`Cc1nn(-c2ccc(C#N)c(C(F)(F)F)c2)c(C)c1Cc1ccc(C(=O)NCCOCCOCCOCCNC(=O)[C@H](CC(C)C)NC(=O)[C@@H](O)[C@H](N)Cc2ccccc2)cc1` was tested, and the IC50 (Androgen receptor [8]) was 0.19 µM and the DC50 [9] was 11.7 µM.

For `CN[C@@H](C)C(=O)N[C@H](C(=O)N1CCC[C@H]1c1nc(C(=O)c2cccc(OCCOc3ccccc3OCCOc3ccc(Cn4c(C)c(C#N)c(-c5ccc(C#N)cc5)c4C)cc3)c2)cs1)C1CCCCC1`, the Activity [4] was “inactive”.

For `CN[C@@H](C)C(=O)N[C@H](C(=O)N1CCC[C@H]1c1nc(C(=O)c2cccc(OCCOCCOCCOCCOCCOc3ccc(Cn4c(C)c(C#N)c(-c5ccc(C#N)cc5)c4C)cc3)c2)cs1)C1CCCCC1`, the Activity [5] was “Active”.

`Cc1nn(-c2ccc(C#N)cc2Cl)c(C)c1Cc1ccc(C(=O)NCCOCCOCCOCCNC(=O)[C@H](CC(C)C)NC(=O)[C@@H](O)[C@H](N)Cc2ccccc2)cc1` was tested, and the IC50 (Androgen receptor [8]) was greater than 10 µM and the DC50 [9] was greater than 30 µM.

In the case of `CN[C@@H](C)C(=O)N[C@H](C(=O)N1CCC[C@H]1c1nc(C(=O)c2cccc(OCCOCCOCCOCCOc3cccc(Cn4c(C)c(C#N)c(-c5ccc(C#N)cc5)c4C)c3)c2)cs1)C1CCCCC1`, the Activity [4] is reported as “Active”.

Work on `CN[C@@H](C)C(=O)N[C@H](C(=O)N1CCC[C@H]1C(=O)N[C@H](C(=O)NCCOCCOCCOCCNC(=O)c1ccc(Cn2c(C)c(C#N)c(-c3ccc(C#N)cc3)c2C)cc1)C(c1ccccc1)c1ccccc1)C1CCCCC1` yielded an MED [7] of 20 µM.

For `CC(C)C[C@H](NC(=O)[C@@H](O)[C@H](N)Cc1ccccc1)C(=O)NCCOCCOCCOCCNC(=O)c1ccc(S(=O)(=O)CC(C)(O)C(=O)Nc2ccc(C#N)c(C(F)(F)F)c2)cc1` (some centres undefined), the IC50 (Androgen receptor [8]) was 1.1 µM and the DC50 [9] was greater than 30 µM.
